From ChEMBL document CHEMBL1149302, “Design, synthesis, and pharmacological characterization of novel, potent NMDA receptor antagonists” (J Med Chem, 2004) come the findings set out here.

For experiment [1], the system named is Mus musculus. Kind of experiment: Anticonvulsant activity in ip dosed DBA/2 mouse assessed as inhibition of tonic extension seizures. Format: functional. Particulars: DBA/2, ip. Put shortly:
(§1)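 Male DBA/2 mice (6-12 g, 22-26 days old) dosed ip in 100 μL/10 g. Compounds dissolved in 0.1 mM NaOH and brought to pH 7.3-7.7 with phosphate buffer; vehicle water. 45 min after dosing, a 110 dB bell sounded for 60 s or until clonic seizure onset. Seizure scoring: wild running 1, clonus 2, tonic extension 3, respiratory arrest 4. ED50 reported in μmol/kg.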

Experiment [2] is described as follows: Displacement of [3H]kainic acid from rat brain kainate receptor. An outline of the steps:
(§2)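 Rat brain membranes prepared per Ransom and Stec with modifications. Radioligand binding with 5 nM [3H]AMPA, or 5 nM [3H]kainic acid in the absence of CaCl2. Bound radioactivity measured by scintillation counting. Racemates tested. Values are antilog of log mean of at least three experiments.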
A general note: Displacement assays read how much labelled ligand stays bound in the presence of the test substance.

Experiment [3] concerns the target Glutamate NMDA receptor. Kind of experiment: Displacement of [3H]CGP-39653 from rat brain NMDA receptor. Put shortly:
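Rat brain membranes prepared per Ransom and Stec with modifications. Binding with 2 nM [3H]CGP 39653, with bound radioactivity measured by scintillation counting. Racemates tested. Values are antilog of log mean of at least three experiments.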

Experiment [4] can be described thus: Displacement of [3H]AMPA from rat cortex AMPA receptor. An outline of the steps: as §2
Experiment [5] concerns Mus musculus. Kind of experiment: Anticonvulsant activity in ip dosed DBA/2 mouse assessed as inhibition of clonic seizures. Format: functional. Particulars: DBA/2, ip. An outline of the steps:
as §1

The target in experiment [6] is Metabotropic glutamate receptor 5 (Rattus norvegicus) (UniProt P31424). The experiment is described as follows: Activity at rat mGluR5a expressed in CHO cells at 1 mM. The class given is cell-based. Put shortly:
(§3)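 Rat mGluR1α, mGluR2, mGluR4a and mGluR5a each expressed in CHO cell lines. Compounds tested at 1 mM for both agonist and antagonist activity.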

Experiment [7] addresses Metabotropic glutamate receptor 4 (Rattus norvegicus) (UniProt P31423). The experiment is described as follows: Activity at rat mGluR4a expressed in CHO cells at 1 mM. Format: cell-based. An outline of the steps:
as §3

Experiment [8] addresses Metabotropic glutamate receptor 2 (Rattus norvegicus) (UniProt P31421). The experiment is described as follows: Activity at rat mGluR2 expressed in CHO cells at 1 mM. The class given is cell-based. Put shortly: as §3
The target of experiment [9] is Metabotropic glutamate receptor 1 (Rattus norvegicus) (UniProt P23385). Kind of experiment: Activity at rat mGluR1 expressed in CHO cells at 1 mM. Format: cell-based. Put shortly: as §3
For experiment [10], the species on record is Rattus norvegicus. The experiment is described as follows: Activity at Kainate receptor in rat cortical slice assessed as antagonism of 5 uM kainic acid-induced response. The class given is functional.
The subject of experiment [11] is Mus musculus. The experiment is described as follows: Induction of sedation in DBA/2 mouse at 100 […], ip. The class given is functional, organism-based.
The subject of experiment [12] is Mus musculus. The experiment is described as follows: Reduction of locomotor activity in DBA/2 mouse at 100 […], ip. Format: functional, organism-based.
Experiment [13] in a line: Activity at NMDA receptor in rat corticle slice assessed as antagonism of 10 uM NMDA-induced response. The class given is functional. Put shortly:
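Modified rat cortical wedge preparation; depolarizing responses induced by NMDA (10 μM) recorded and antagonism measured. Racemates tested. Values are antilog of the log mean of at least three individual experiments, with ±SEM on a logarithmic distribution.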

For experiment [14], the species on record is Rattus norvegicus. The experiment is described as follows: Activity at AMPA receptor in rat cortical slice assessed as antagonism of 5 uM AMPA-induced response. The class given is functional.
Experiment [15] deals with Glutamate NMDA receptor. Kind of experiment: Displacement of [3H]CPP from rat brain NMDA receptor.

Active and inactive are the calls of the source. The rule behind the calls is not given here.

Metabotropic glutamate receptor 4 (Rattus norvegicus), sequence (P31423 whole entry): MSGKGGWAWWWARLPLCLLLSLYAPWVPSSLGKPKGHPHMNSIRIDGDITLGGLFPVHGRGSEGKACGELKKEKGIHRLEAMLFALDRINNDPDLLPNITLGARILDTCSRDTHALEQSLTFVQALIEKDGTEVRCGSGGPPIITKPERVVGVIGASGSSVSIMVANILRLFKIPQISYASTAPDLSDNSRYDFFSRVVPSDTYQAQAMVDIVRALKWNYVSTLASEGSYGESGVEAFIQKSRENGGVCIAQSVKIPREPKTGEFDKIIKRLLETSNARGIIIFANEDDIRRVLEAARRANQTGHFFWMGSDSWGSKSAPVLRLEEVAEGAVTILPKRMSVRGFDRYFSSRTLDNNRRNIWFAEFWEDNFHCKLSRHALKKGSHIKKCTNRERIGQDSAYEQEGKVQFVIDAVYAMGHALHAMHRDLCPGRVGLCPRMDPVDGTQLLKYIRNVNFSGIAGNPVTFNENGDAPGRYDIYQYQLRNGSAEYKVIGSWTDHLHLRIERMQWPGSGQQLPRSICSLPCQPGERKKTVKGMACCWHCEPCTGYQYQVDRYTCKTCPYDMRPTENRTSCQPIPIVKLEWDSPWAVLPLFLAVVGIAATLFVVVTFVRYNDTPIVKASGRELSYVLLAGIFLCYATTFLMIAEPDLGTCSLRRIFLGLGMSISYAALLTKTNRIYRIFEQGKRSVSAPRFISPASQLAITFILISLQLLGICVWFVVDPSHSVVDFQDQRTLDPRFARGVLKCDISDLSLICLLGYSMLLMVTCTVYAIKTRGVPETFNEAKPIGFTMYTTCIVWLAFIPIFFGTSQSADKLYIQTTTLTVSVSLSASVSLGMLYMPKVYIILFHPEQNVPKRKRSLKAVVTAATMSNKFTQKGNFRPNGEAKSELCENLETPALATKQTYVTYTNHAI
Metabotropic glutamate receptor 1 (Rattus norvegicus), sequence (P23385 19-1199 limits assumed): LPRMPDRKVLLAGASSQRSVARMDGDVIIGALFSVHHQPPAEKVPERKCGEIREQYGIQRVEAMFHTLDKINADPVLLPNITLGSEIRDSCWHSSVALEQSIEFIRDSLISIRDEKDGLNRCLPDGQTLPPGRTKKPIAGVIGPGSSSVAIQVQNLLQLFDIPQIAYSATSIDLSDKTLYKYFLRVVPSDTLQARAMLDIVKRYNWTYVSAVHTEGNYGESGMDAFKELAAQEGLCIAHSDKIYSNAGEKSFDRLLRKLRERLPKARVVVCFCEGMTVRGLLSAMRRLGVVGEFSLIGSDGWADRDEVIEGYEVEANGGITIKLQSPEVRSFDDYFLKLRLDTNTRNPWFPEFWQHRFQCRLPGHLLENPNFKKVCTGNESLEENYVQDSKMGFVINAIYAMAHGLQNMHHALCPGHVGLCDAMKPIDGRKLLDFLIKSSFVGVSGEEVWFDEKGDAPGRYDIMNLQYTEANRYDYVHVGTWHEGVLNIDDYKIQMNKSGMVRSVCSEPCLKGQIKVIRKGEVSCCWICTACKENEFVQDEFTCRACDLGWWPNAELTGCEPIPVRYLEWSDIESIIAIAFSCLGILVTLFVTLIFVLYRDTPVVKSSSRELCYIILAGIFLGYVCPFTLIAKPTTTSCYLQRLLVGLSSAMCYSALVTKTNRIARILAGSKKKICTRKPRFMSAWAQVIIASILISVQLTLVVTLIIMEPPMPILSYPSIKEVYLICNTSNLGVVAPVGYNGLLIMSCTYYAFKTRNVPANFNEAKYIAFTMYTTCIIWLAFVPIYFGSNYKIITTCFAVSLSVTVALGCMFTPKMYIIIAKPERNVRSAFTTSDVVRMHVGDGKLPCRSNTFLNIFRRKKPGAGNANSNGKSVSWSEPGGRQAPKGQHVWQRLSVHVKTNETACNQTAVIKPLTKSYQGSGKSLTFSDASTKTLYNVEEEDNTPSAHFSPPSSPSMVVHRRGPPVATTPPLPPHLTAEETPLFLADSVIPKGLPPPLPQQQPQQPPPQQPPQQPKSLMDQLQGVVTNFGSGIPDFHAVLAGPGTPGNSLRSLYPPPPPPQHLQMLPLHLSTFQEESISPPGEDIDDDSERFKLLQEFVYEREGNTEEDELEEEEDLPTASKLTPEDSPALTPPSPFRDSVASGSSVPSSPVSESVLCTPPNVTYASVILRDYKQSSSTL
Metabotropic glutamate receptor 5 (Rattus norvegicus), sequence (P31424 21-1203 limits assumed): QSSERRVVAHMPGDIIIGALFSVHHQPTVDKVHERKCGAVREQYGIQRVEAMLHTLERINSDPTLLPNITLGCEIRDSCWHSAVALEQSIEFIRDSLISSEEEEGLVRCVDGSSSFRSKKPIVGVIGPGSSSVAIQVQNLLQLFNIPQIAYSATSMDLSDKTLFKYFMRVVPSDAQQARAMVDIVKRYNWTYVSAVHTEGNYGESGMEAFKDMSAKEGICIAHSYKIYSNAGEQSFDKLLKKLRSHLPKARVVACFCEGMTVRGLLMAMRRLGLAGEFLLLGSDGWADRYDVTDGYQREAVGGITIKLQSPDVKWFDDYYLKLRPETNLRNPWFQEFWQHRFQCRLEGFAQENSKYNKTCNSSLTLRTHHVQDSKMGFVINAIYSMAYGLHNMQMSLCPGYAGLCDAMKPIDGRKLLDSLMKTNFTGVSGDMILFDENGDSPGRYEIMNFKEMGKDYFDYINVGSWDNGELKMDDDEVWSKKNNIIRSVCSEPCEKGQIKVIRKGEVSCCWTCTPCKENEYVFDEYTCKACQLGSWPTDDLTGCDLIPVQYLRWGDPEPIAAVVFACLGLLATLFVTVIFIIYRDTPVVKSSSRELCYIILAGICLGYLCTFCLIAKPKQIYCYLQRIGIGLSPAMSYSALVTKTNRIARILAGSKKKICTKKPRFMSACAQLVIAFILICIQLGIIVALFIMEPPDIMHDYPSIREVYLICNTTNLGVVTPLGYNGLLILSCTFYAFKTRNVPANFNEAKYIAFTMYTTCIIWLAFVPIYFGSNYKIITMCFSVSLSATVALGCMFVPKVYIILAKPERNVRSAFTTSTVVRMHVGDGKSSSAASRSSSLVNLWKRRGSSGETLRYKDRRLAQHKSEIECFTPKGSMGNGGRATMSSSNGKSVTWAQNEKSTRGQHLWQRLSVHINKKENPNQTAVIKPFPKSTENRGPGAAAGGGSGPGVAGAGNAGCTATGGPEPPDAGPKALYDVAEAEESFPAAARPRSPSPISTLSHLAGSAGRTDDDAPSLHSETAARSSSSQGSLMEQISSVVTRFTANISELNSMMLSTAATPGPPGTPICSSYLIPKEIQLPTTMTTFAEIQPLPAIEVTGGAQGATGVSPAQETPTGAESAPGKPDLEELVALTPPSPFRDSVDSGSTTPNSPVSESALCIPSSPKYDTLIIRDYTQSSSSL
Metabotropic glutamate receptor 2 (Rattus norvegicus), sequence (P31421 19-872 limits assumed): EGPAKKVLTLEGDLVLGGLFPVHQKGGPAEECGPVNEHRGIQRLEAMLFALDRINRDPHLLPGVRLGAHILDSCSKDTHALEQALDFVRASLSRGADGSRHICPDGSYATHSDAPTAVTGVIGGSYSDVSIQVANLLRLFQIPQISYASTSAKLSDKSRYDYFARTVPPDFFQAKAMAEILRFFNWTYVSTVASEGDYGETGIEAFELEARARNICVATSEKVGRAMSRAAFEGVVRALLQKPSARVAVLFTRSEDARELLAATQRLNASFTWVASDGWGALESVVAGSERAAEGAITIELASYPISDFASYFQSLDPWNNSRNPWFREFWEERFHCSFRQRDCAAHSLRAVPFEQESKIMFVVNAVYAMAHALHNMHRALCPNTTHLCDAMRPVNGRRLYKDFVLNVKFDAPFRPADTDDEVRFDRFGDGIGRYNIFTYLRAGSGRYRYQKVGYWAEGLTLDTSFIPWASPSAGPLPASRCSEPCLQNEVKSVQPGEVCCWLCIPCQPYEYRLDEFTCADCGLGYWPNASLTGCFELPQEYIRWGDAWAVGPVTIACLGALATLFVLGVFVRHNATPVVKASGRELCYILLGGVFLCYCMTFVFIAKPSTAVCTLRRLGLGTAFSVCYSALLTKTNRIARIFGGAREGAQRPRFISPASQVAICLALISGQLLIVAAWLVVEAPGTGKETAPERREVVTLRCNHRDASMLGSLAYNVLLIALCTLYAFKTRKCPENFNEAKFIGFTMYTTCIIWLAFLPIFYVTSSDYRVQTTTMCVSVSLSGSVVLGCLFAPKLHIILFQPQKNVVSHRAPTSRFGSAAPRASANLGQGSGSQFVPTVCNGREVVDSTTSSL

As usually defined, the ED50 is the midpoint of the dose-response relation. By IC50 is commonly meant the concentration that gives 50% inhibition. What is called Ki is a measure of affinity in units of concentration, obtained from inhibition or displacement. Higher therefore signals lower affinity. Consider `N[C@@]1(C(=O)O)C[C@@H]2ON=C(C(=O)O)[C@@H]2C1` (racemic), for which the ED50 worked out at 22 µmol/kg in the experiment on Mus musculus [1] and 28 µmol/kg in the experiment on Mus musculus [5]. Moreover, the IC50 in experiment [2] and in experiment [4] was greater than 100 µM in each case. Moreover, on Glutamate NMDA receptor [3], the inhibition constant Ki came out at 0.37 µM.
As to `CC1(C)ON=C(C(=O)O)[C@H]1C[C@@H](N)C(=O)O` (relative stereo), the result in [6], in experiment [7], in [8] and in experiment [9] was inactive. Further, the IC50 in [2] and in experiment [4] was greater than 100 µM throughout. At Glutamate NMDA receptor [3], this compound came in with a Ki greater than 100 µM.
As to `CC1(C)ON=C(C(=O)O)[C@H]1C[C@H](N)C(=O)O` (relative stereo), the outcome in experiment [6], in experiment [7], in experiment [8] and in [9] was inactive. For the same compound, the concentration for half-maximal inhibition (IC50) in experiment [2] was greater than 100 µM; in [4], 12 µM. The Ki at Glutamate NMDA receptor [3] amounted to 79 µM.
With `N[C@@H](C[C@@H]1CC(C(=O)O)=NO1)C(=O)O` (relative stereo), the result (in the experiment listed under Rattus norvegicus [10]; in experiment [6]; in experiment [7]; in experiment [8]; in experiment [9]; in the experiment listed under Rattus norvegicus [14]) was inactive. The ED50 in the experiment on Mus musculus [1] turned out to be 13.9 µmol/kg; with Mus musculus [5] it was 17.9 µmol/kg. Also, the outcome in the experiment on Mus musculus [11] and in the experiment with Mus musculus [12] was Active. For the same compound, the values for the IC50 in experiment [13], in experiment [2] and in experiment [4] were 14.2 µM, greater than 100 µM and greater than 100 µM, respectively. Affinity on Glutamate NMDA receptor [3] was put at a Ki of 0.21 µM.
In the case of `N[C@H](C[C@@H]1CC(C(=O)O)=NO1)C(=O)O` (relative stereo), the values for the ED50 in the experiment on Mus musculus [1] and in the experiment on Mus musculus [5] were 19.7 µmol/kg and 29.9 µmol/kg, respectively. Also, the result in experiment [6], in experiment [7], in experiment [8] and in experiment [9] was inactive. Moreover, the IC50 in [2] and in experiment [4] was greater than 100 µM in each case. This compound registered a Ki at Glutamate NMDA receptor [3] of 0.96 µM.
Regarding `O=C(O)C1CN(C/C=C/P(=O)(O)O)CCN1` (single isomer, unassigned; (-)), the values for the ED50 in the experiment with Mus musculus [1] and with Mus musculus [5] were 1.3 µmol/kg and 3.5 µmol/kg, respectively. Besides, the Ki at Glutamate NMDA receptor [15] came to 0.04 µM.
For the compound `O=C1NC(=O)C(c2ccccc2)(c2ccccc2)N1` [PHENYTOIN], the ED50 with Mus musculus [1] came out at 7.3 µmol/kg; with Mus musculus [5] it was 9.1 µmol/kg.
